Reference: publication PMC3523390 (Molecular pharmacology, 2010)
pEC50, pKi: −log10 of the molar value. Where two headings read alike, the source gives them in different places.

Experiments:
[1] = target: T1, Mouse PPARγ (Mus musculus, UniProt P37238); experiment: PPAR luciferase reporter gene transactivation in HEK-293 cells; type: cell-based; settings: for Mouse PPARγ Maximal Fold Activation: fold induction vs DMSO
T1 sequence (P37238 1-505): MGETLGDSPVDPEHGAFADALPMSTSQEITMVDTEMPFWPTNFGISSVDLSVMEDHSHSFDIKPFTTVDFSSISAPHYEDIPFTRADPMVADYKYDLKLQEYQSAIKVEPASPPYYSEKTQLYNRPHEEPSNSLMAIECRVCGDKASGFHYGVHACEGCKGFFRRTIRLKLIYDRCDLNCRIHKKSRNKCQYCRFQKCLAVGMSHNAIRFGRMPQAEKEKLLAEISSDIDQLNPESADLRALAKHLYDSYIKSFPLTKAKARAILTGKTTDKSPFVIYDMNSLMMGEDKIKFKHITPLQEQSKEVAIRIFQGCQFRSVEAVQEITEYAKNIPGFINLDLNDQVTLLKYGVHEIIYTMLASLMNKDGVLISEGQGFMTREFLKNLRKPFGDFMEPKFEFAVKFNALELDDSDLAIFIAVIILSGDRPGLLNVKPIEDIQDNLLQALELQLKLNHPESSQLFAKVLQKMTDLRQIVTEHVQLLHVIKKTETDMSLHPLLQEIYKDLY

[2] = target: T2, hPPARγ (Homo sapiens, UniProt P37231); experiment: as above; type: cell-based; settings: for hPPARγ Maximal Fold Activation / pEC50: HEK-293, 18 h, N.D. = not detected up to 100 μM; for hPPARγ Maximal Fold Activation: fold induction vs DMSO; for concentration to reach saturation response (maximal activation): hPPARγ luciferase reporter, HEK-293; for pEC50: read-out: hPPARγ EC50
T2 sequence (P37231 1-477 isoform P37231-2): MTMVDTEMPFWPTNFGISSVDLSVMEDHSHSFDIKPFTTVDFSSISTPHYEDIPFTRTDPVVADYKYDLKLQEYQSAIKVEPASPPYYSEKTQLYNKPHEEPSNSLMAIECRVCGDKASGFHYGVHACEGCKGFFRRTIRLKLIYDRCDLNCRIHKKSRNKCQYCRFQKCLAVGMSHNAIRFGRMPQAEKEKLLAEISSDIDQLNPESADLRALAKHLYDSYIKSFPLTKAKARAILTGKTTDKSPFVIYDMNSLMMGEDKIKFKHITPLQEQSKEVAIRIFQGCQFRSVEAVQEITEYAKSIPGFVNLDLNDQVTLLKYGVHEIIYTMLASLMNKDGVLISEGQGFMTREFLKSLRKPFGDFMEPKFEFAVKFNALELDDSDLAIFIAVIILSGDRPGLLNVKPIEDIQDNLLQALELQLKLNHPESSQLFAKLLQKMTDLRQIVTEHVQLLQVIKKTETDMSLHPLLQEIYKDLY

[3] = system: 3T3-L1 preadipocytes; experiment: 3T3-L1 adipocyte differentiation; type: cell-based, rodent; settings: 10 μM compound, 7 to 8 days
How it was run: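 Mouse 3T3-L1 preadipocytes grown in DMEM with 10% calf serum to confluence (day −2), held 2 more days, then switched at day 0 to DMEM with 10% FCS, 1 μg/ml insulin and test compound (DMSO ≤0.1% final). Medium renewed every 2 days to day 7–8. Cells formalin-fixed 1 h, Oil Red O-stained 10 min, photographed; bound dye eluted in isopropanol, read at 550 nm.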

[4] = target: T3, hPPARγ LBD (Homo sapiens, UniProt P37231); experiment: LanthaScreen TR-FRET PPARγ competitive ligand binding assay; settings: for pKi: hPPARγ LBD, displacement of Fluormone Pan-PPAR Green, Cheng-Prusoff
T3 sequence (P37231 238-503 limits assumed): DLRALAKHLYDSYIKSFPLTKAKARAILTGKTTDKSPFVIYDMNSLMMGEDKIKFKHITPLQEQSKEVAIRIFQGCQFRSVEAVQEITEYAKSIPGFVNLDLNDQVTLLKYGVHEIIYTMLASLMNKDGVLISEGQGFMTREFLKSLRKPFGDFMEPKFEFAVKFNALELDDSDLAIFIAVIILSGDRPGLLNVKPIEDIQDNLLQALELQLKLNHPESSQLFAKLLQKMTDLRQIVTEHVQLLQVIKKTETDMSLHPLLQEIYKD

[5] = system: type 2 diabetic Goto-Kakizaki rats; settings: ref Sohn et al., 2007; cited from earlier work
[6] = system: 3T3-L1 cells and C3H10T1/2 cells; settings: ref Choi et al., 2009; cited from earlier work
[7] = target: T4, hPPARα (Homo sapiens, UniProt Q07869); experiment: PPAR luciferase reporter gene transactivation in HEK-293 cells; type: cell-based; settings: HEK-293, 18 h, fold induction vs DMSO; N.D. = not detected up to 100 μM
T4 sequence (Q07869 1-468): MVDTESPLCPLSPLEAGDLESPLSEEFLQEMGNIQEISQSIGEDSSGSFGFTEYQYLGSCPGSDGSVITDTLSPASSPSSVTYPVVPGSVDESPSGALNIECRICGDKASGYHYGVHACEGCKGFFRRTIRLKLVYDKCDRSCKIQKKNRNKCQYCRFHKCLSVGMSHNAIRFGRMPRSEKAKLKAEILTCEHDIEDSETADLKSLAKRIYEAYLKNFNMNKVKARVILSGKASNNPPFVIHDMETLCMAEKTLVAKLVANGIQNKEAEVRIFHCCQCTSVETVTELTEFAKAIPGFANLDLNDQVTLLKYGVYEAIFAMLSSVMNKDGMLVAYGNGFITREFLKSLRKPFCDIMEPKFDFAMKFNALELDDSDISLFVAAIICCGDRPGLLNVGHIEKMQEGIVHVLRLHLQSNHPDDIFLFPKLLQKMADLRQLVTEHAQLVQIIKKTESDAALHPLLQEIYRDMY

[8] = target: T3, hPPARγ LBD; experiment: LanthaScreen TR-FRET PPARγ coactivator; type: biochemical; settings: 1 h incubation, 520 nm/495 nm ratio
[9] = HEK-293, 18 h, N.D. = not detected up to 100 μM
[10] = read-out: Mouse PPARγ EC50, HEK-293, 18 h, N.D. = not detected up to 100 μM

| Structure (SMILES) | Mouse PPARγ Maximal Fold Activation [1, 9] | pEC50 [1, 10] | hPPARγ Maximal Fold Activation [2] | concentration to reach saturation response (maximal activation) [2] | pEC50 [2] | adipogenic activity (differentiation to adipocytes, Oil Red O) [3] | pKi [4] | further results |
| --- | --- | --- | --- | --- | --- | --- | --- | --- |
| CCCc1cc(OC)c(O)c(-c2cc(CCC)cc(OC)c2O)c1 [Compound 2, tetrahydrodieugenol] | 2.98 | 6.42 | 3.34 | approximately 1 μM | 6.48 | induced 3T3-L1 preadipocyte differentiation | 6.49 | – |
| C=CCc1ccc(O)c(-c2cc(CC=C)ccc2O)c1 [Compound 3, magnolol] | – | – | – | – | – | induced 3T3-L1 preadipocyte differentiation | – | pEC50 [1]: 5.94; fasting blood glucose [5]: decreased; plasma insulin levels [5]: decreased; adipocyte differentiation [6]: enhances adipocyte differentiation |
| CC(C)(Sc1ccc(CCN(CCCCC2CCCCC2)C(=O)NC2CCCCC2)cc1)C(=O)O [GW7647] | – | – | – | – | – | – | – | hPPARα Maximal Fold Activation [7]: 3.09 |
| C=CCc1ccc(O)c(OC)c1 [Compound 4, eugenol, reference compound] | – | – | – | – | – | no adipogenic activity | – | TRAP220/DRIP-2 coactivator peptide recruitment to the PPARγ LBD [8]: not active; binding to the hPPARγ LBD ([4]; test concentrations up to 100 μM): did not bind to the receptor at all |
| C=CCc1cc(OC)c(O)c(-c2cc(CC=C)cc(OC)c2O)c1 [Compound 1, dieugenol] | 2.93 | 6.03 | 3.58 | approximately 1 μM | 6.21 | induced 3T3-L1 preadipocyte differentiation | 6.62 | – |
